Hits are enriched below; roughly 1.8% of the tested compounds scored in any of these assays.
SIAE inh – human SIAE inhibitors, primary screen, biochemical, fluorescence polarization, FP-Rh probe, 1536-well HTS. SIAE FP-Rh probe binding. Sialate O-acetylesterase (Homo sapiens), Q9HAT2. AID 1053197, 2014. hit rate 0.69% among 370,000. inhibition, % at 9.66 µM;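 active = inhibition above a cutoff: mean of compounds within the control limits plus 3 SD of those, cut at about 17% in these data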;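 also: 0% = plate median of compound wells and 100% = probe without SIAE protein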
Target sequence (Q9HAT2 whole entry, looked up): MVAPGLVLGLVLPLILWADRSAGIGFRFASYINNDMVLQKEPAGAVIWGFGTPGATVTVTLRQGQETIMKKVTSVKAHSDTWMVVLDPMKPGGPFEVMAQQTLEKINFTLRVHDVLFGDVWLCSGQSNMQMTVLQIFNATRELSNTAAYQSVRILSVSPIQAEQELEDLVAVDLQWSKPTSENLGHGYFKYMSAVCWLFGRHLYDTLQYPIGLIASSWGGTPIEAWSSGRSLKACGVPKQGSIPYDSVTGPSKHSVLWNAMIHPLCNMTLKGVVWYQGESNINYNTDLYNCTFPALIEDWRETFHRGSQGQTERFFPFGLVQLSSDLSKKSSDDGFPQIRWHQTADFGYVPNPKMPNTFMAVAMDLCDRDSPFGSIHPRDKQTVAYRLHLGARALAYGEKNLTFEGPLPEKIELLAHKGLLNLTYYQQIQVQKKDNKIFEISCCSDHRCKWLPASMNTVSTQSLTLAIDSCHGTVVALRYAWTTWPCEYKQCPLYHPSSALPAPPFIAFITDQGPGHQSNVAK
TCR CD3 inh – inhibitors of human TCR-CD3 interaction, primary screen, biochemical, fluorescence, TAMRA-labeled TCR probe. inhibition, % at 9.4 µM. hit rate 0.37% among 360,000. T-cell receptor (TCR). AID 651800, 2012; in the data active = inhibition above about 19%;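 also: recombinant mutant TCR 2C K166C tagged with TAMRA read by polarization; 0% = receptor in buffer alone and 100% = receptor with positive control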
DDE Tn7 FP inh – inhibitors of Tn7 peptide binding to fibrin DD(E), primary screen, biochemical, fluorescence polarization, human fibrin, Tn7 probe; Fibrinogen beta chain (Homo sapiens), P02675; FP displacement of FITC-Tn7 peptide from fibrin DD(E); 0% = median of compound wells per plate; inhibition, % at 8.3 µM; hit rate 0.13% among 370,000; AID 720508, 2013;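 active = inhibition above the mean of compounds falling within the control limits plus 3 SD of them, cut at about 14% in these data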;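 also: 0% = plate median of compound wells and 100% = 10 µM Aha-Tn7 peptide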
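Also added: labelled Tn7 tracer, 0.1 µM; Assay system: human fibrin DD(E) protein; Amount: 2 µM fibrin DD(E); Schedule: 10 min compound pre-incubation, 3 h probe incubation at room temperature; Repeats: one replicate per compound; Read-out basis: percent inhibition; Measured by: fluorescence polarization of the labelled Tn7 tracer.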
mABHD4 FP – ABHD4 inhibitors, primary screen, biochemical, fluorescence polarization, mouse | hit rate 0.54% among 370,000 | inhibition, % at 8.92 µM | purified mABHD4, FP-Rh probe fluorescence polarization | AID 720543, 2013;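 active = inhibition exceeding the mean over every tested compound plus 3 SD, cut at about 30% in these data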;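 also: 0% = plate median of compound wells and 100% = S159A mutant with DMSO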
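Assay system: wild-type mouse ABHD4 protein; compound: single nominal dose of 8.92 µM, 0.89% DMSO final; schedule: 45 min + 60 min at 25 °C; measured by: FP readout, ex 525 nm / em 598 nm; evaluation: % inhibition of FP-Rh probe binding versus controls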
HTRA1 inhibitor – HTRA1 serine protease inhibitors, primary screen, biochemical, fluorescence polarization, HTS; Q92743; recombinant HTRA1, FP-rhodamine activity-based probe; hit rate 0.5% among 340,000; inhibition, % at 5.96 µM; in the data active = inhibition above about 36%;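 also: 0% = enzyme with DMSO and 100% = wells lacking enzyme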
DDE Tn6 FP inh – inhibitors of Tn6 peptide binding to fibrin DD(E), primary screen, biochemical, fluorescence polarization, human fibrin, Tn6 probe. Fibrinogen beta chain (Homo sapiens), P02675. Fibrin DD(E) TRITC-Tn6 fluorescence polarization displacement. inhibition, % at 8.3 µM. hit rate 0.21% among 370,000. AID 720509, 2013;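 active = inhibition above a per-campaign cutoff: mean of compounds within control limits plus 3 SD, cut at about 15% in these data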;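 also: 0% = median of all compound wells on the plate and 100% = blocking peptide control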
ABHD4 confirm – ABHD4 inhibitors, retest, confirmation, biochemical, fluorescence polarization, mouse; purified mABHD4, FP-Rh probe fluorescence polarization; hit rate 55% among 1,800; inhibition, % at 8.92 µM; shares compounds with mABHD4 FP;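 active = mean inhibition across replicates above the hit cutoff set in the primary screen, cut at about 30% in these data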;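 also: 0% = wild-type ABHD4 with DMSO and 100% = catalytically dead S159A mutant with DMSO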
The depositor's hits bear a star; / = no result given.

SMILES | SIAE inh | TCR CD3 inh | DDE Tn7 FP inh | mABHD4 FP | HTRA1 inhibitor | DDE Tn6 FP inh | ABHD4 confirm
CC(=O)OCCCNc1cc(SCc2ccco2)c2nonc2c1[N+](=O)[O-] | 13 | 13 | 1 | 49* | 8 | -4 | 11
CC1(C)CC(=O)C/C(=N/Nc2nc3ccccc3s2)C1 | 11 | -2 | -4 | 30* | 21 | 6 | 27
O=C(CCNC(=O)c1ccccc1)NNC(=O)c1ccccc1Br | 13 | -1 | 4 | 1 | 0 | -1 | /
COc1ccc(NC(=S)Nc2ccc(N)c([N+](=O)[O-])c2)cc1 | 2 | -2 | 2 | 34* | 36 | -4 | 8
Nc1sc2c(c1C(=O)NCCc1ccccc1)CCCC2 | 13 | 4 | -1 | 37* | / | 28* | 4
COc1ccc(CN2C(=O)[C@]3(NCCc4c3[nH]c3ccc(OC)cc43)c3cc(F)ccc32)cc1 | -1 | / | -8 | 1 | / | 2 | /
COc1ccc(N2C(=O)CC(Nc3ccc(N4CCOCC4)cc3)C2=O)c(OC)c1 (stereo not drawn) | 30* | 10 | 1 | 49* | 22 | 4 | 14
O=C(OC12CCCN(C1)/C(=C/c1cccnc1)C2)c1cccc(F)c1 (stereo not drawn) | -6 | / | -3 | -1 | / | -3 | /
CC/C(C)=N/Nc1nc2c(c(=O)[nH]c(=O)n2C)n1Cc1ccccc1 | -4 | 9 | -3 | 34* | 11 | 3 | 18
CN(c1ccccc1)c1ccc(/C=C(\CCC(=O)O)c2nc3ccccc3s2)cc1[N+](=O)[O-] | 14 | 3 | 5 | 69* | 31 | -3 | 62*
CC(=O)Nc1ccc(C(=O)OCC(=O)c2cccc([N+](=O)[O-])c2)cc1 | 1 | 2 | -8 | 0 | -5 | 6 | /
COC(=O)CSc1nnc(-c2ccc(NS(=O)(=O)c3ccc(Cl)s3)cc2)o1 | -4 | / | 5 | 2 | / | -8 | /
CCN(/C=N/c1sc2c(c1C#N)CCCCC2)CC | 2 | 1 | -1 | 32* | 0 | -1 | 35*
CC(CN1CCN(Cc2ccccc2)CC1)c1ccccc1 (stereo not drawn) | 1 | -7 | -2 | 30* | -3 | -6 | 6
Cc1cc(C(=O)NNc2cc(Cl)ccc2Cl)no1 | 12 | 1 | 2 | 0 | -3 | 1 | /
Cc1ccc(OCC(=O)Nc2ccc3oc(=O)ccc3c2)cc1 | 9 | -2 | 2 | -6 | 1 | -2 | /
CC(C)C[C@H]1COc2cccc(N3CCCC3)c2S(=O)(=O)N1C | 8 | / | 1 | 3 | / | 1 | /
O=[N+]([O-])c1ccc(N=Nc2ccc(O)cc2O)cc1 | 4 | 2 | -8 | 25 | 0 | 9 | /
Cc1ccc(-c2cc(C(=O)N=Nc3c(O)[nH]c4ccccc34)[nH]n2)cc1C | 8 | / | -8 | 2 | / | 8 | /
N#C/C(=C\c1ccc(-c2cccc(Cl)c2)o1)C(=O)Nc1cccc2cccnc12 | -5 | -2 | 0 | 5 | -5 | 0 | /
COC(=O)[C@]12C[C@H](CC(=O)NCc3ccc(OC)c(OC)c3)C(=O)N(Cc3ccc4c(c3)OCO4)C1=C[C@H](C(C)C)O[C@@H]2C1CC1 | -7 | / | -7 | -2 | / | 3 | /
O=C1CCC[C@H]2[C@@H](Cc3ccccc3)[C@@H](O)CC[C@]23CCCN13 | -2 | / | 3 | 5 | / | -1 | /
Cc1cc(N/N=C/c2cccc(Cl)c2)nc(NCc2ccccc2)n1 | 8 | -5 | 3 | 40* | -35 | -6 | 60*
O=C(O)c1ccc(O)c2ncccc12 | 2 | -4 | -6 | 3 | / | -13 | /
CC1CCN(c2ccc(C(=O)O)cc2NS(=O)(=O)c2ccccc2[N+](=O)[O-])CC1 | 1 | / | 0 | 44* | / | 5 | 42*
SMILES | SIAE inh | TCR CD3 inh | DDE Tn7 FP inh | mABHD4 FP | HTRA1 inhibitor | DDE Tn6 FP inh | ABHD4 confirm
CCOc1cc([N+](=O)[O-])cc(/C=C2/NC(=O)N(Cc3ccccc3F)C2=O)c1O | -6 | -3 | 5 | 31* | 27 | 2 | 54*
O=C(OCC#CCSc1nnc(-c2cccc(F)c2)o1)c1ccc(F)cc1 | -2 | / | 4 | -8 | / | 3 | /
CCOC(=O)c1c(C)n(C)c2cc(Br)c(O)c(O)c12 | 13 | -4 | 0 | 30* | 9 | -3 | 5
Nc1nc(N)c(N=O)c(Nc2ccc(Cl)c(Cl)c2)n1 | 8 | -3 | 10 | 31* | / | -15 | 33*
COc1c(Br)cc(Br)cc1/C=N/NC(=O)c1ccncc1 | -6 | 11 | 7 | -9 | -4 | 0 | /
COc1ccc(-c2cc(C(=O)NN=Cc3ccccc3[N+](=O)[O-])[nH]n2)cc1 | -3 | / | 3 | -9 | / | -1 | /
O=C(NN=Cc1ccc(O)cc1)c1cc(-c2ccc(Cl)cc2)n[nH]1 | -6 | / | 1 | -25 | / | -6 | /
CCCCOc1ccc2c(c1)C(=O)c1cc(O)ccc1-2 | 9 | 5 | -4 | 44* | 35 | -15 | 54*
COc1ccc(S[C@]2(C(=O)N3CCOCC3)CC(=O)N(C(=O)C3CC3)[C@@H]2c2ccc(OC)cc2)cc1 | 4 | / | -3 | 4 | / | 4 | /
Cc1nnc(Nc2ccc(O)cc2)[nH]c1=O | 2 | -6 | 1 | 43* | 9 | -8 | 24
Cc1ccc(Nc2nc(-c3ccc(O)c(O)c3)cs2)nc1 | 13 | 13 | -7 | 42* | / | -1 | 53*
CO[C@H]1C=CO[C@@]2(C)Oc3c(C)c(O)c4c(O)c(c(C=NN5CCN(C)CC5)c(O)c4c3C2=O)NC(=O)C(C)=CC=C[C@H](C)[C@H](O)[C@@H](C)[C@@H](O)[C@@H](C)[C@H](OC(C)=O)[C@@H]1C | 10 | -6 | -5 | 33* | 34 | -2 | 10
O=C1CN(C(=O)c2cccc([N+](=O)[O-])c2)CC(=O)N1 | 3 | -6 | 6 | 2 | 6 | -3 | /
COC(=O)C/C=C/[C@@H](C)[C@H](NC(=O)OCC(Cl)(Cl)Cl)c1ccc(-c2ccccc2)cc1 | -8 | / | 2 | -11 | / | -14 | /
